Experimental data pooled from the literature.
Target: Dual specificity tyrosine-phosphorylation-regulated kinase 1B (DYRK1B, Homo sapiens, UniProt Q9Y463)

Compound | assay | conditions | measurement | result
Nc1ncc(-c2nc(N3CCOCC3)nc(N3CCOCC3)n2)c(C(F)F)n1 | cell-free assay, competition with immobilised ligand | 10 µM | remaining binding | 76%
N#CC1(c2ccccn2)CCN(Cc2cc(C(=O)O)c(=O)n3ccccc23)CC1 | cell-free assay, competition with immobilised ligand | 1 µM | remaining binding | 98%
COCc1c(-c2cc3cc(C)cc(OC)c3s2)c2c(N)ncnn2c1CN1CCNC(=O)C1 | cell-free assay, competition with immobilised ligand | 1 µM | inhibition | 71%
CC(C)(C)c1nc2c(s1)c1nc(N)ncc1c1ccc(NS(=O)(=O)c3c(F)cccc3F)c(F)c12 | enzyme activity, inhibitor, radiometric | 1 µM | remaining activity | 106%
Cn1cc(-c2cc(F)cc(N3CCn4c(cc5c4CCCC5)C3=O)c2CO)cc(Nc2ccc(N3CCN(C4COC4)CC3)cn2)c1=O | enzyme activity, inhibitor | 0.1 µM | inhibition | 6%
COc1ccc(COc2ccc(Cc3cnc(N)nc3N)cc2OC)cc1 | enzyme activity, inhibitor, radiometric | 0.5 µM | remaining activity | 104%
C=CC(=O)N1CCC[C@@H](n2nc(-c3ccc(Oc4ccccc4)cc3)c3c(N)ncnc32)C1 | cell-free assay | 10 µM | remaining signal | 125%
COc1cc(Nc2ncc(F)c(Nc3ccc4c(n3)NC(=O)C(C)(C)O4)n2)cc(OC)c1OC | binding, competition with immobilised ligand | 10 µM | inhibition | 78%
Cn1cncc1[C@@](O)(COc1ccc(C#N)cc1-c1ccc(OC(F)(F)F)cc1)c1ccc(C#N)cc1 | cell-free assay, competition with immobilised ligand | 1 µM | remaining binding | 38%
Cc1nn(C)cc1-c1nc2c(N3CCN(Cc4ccc(Cl)cc4)CC3)c(Cl)cnc2[nH]1 | binding, competition with immobilised ligand | 1 µM | remaining binding | 75%
Cn1cc(-c2cccc(N3CCc4c(sc5c4CC(C)(C)C5)C3=O)c2CO)cc(Nc2ccncn2)c1=O | enzyme activity, inhibitor | 1 µM | inhibition | 2%
CC#CC(=O)Nc1cc2c(Nc3ccc(F)c(Cl)c3)ncnc2cn1 | enzyme activity, inhibitor, radiometric | 0.5 µM | remaining activity | 103%
COc1ncccc1-c1cnn2ccc(N3CCN(C(=O)OC(C)C)CC3)nc12 | binding, competition with immobilised ligand | 1 µM | remaining binding | 65%
O=C1NC(=O)C(c2cn(CCCn3ccnc3)c3ccccc23)=C1Nc1ccccc1 | enzyme activity, inhibitor, radiometric | 0.5 µM | remaining activity | 56.3%
CC(C)(C)c1nc(-c2cccc(NS(=O)(=O)c3c(F)cccc3F)c2F)c(-c2ccnc(N)n2)s1 | enzyme activity, inhibitor, radiometric | 1 µM | remaining activity | 98%
